# An excerpt weighted towards active compounds, which were near 0.8% of everything screened.
# FXIIa inh mix: blocks human factor XIIa in pooled compound mixtures; P00748; inhibition, % at 5 µM; 0.2% of 62,000 active; purified FXIIa, fluorogenic substrate
# AP complement: alternative pathway complement inhibition, orthogonal assay | Human serum alternative complement pathway, LPS-coated ELISA, C3 deposition; tested in compound mixtures | 0.08% of 62,000 active | inhibition, % at 5 µM;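 active = inhibition above 30% in each of the two pooled mixtures holding the compound, so the lower value exceeds 30%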
#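 Test system: human serum alternative complement pathway, C3 deposition on LPS-coated wells; also added: Plate-bound LPS; doses: 5 µM per compound in ten-compound mixtures; schedule: 1 h at 37 °C; detection: Anti-C3 ELISA, OD 450 nm; evaluation: percent inhibition of C3 deposition onto LPS; repeats: two pool placements per compound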
# CatG inh: inhibitors of human cathepsin G. purified enzyme, AMC-tetrapeptide fluorescence, pooled mixtures. AID 581. inhibition, % at 5 µM (by protocol). P08311. 0.2% of 62,000 active;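 active = inhibition above 20% in each of the two mixture wells holding the compound; inactive = inhibition of 20% or less in either well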
# mHtt clearance: mutant huntingtin protein clearance; HeLa Exon1htt(103Q)mCFP, aggregate imaging; zero = plate's median compound well; inhibition, % at 1.5 µM; AID 853; 0.42% of 47,000 active;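 active = inhibition of aggregate fluorescence above about 70%, also judged a hit by eye on the cell image, limit read from the data, passing the limit was not always enough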;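 also: cells exposed to compound for three days before fixation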
# FXIa inh mix: factor XIa (human) inhibition, mixture screen | P03951 | purified FXIa, fluorogenic substrate, pooled mixtures | inhibition, % at 5 µM | 0.19% of 62,000 active;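 also: each value is inhibition by a whole ten-compound pool holding the compound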
# C1s inh: human complement C1s inhibition; P09871; purified C1s, fluorogenic AMC substrate, pooled mixtures; mean inhibition % of two 10-compound mixtures (active compounds read high), % at 5 µM (by protocol); 0.16% of 62,000 active; AID 538;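 active = inhibition above 20% in each of the two 10-compound mixture wells holding the compound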
# Target sequence (P09871 16-437 limits assumed): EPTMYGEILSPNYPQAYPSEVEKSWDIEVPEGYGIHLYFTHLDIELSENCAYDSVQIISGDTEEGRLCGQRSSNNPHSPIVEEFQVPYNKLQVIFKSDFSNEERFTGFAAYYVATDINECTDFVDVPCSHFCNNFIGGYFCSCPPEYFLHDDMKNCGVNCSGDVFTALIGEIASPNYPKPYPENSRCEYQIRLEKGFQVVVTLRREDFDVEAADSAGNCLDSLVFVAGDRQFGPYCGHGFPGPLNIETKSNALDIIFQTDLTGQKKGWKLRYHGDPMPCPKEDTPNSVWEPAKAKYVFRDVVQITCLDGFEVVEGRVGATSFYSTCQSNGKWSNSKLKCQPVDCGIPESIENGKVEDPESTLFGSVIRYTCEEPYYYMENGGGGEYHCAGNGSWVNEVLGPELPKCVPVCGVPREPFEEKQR
# Target sequence (P09871 438-688 limits assumed): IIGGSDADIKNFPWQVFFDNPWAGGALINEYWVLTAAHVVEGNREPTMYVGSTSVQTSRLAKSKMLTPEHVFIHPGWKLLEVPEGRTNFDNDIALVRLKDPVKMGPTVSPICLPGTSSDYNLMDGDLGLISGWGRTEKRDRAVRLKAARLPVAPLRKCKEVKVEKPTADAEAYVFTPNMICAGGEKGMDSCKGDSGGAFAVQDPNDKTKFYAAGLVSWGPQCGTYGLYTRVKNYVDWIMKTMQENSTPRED
# A number is an active result; – = inactive; · = not tested or not shown. Rule as the data show it, unless noted: active = inhibition above about 20% (passing the limit was not always enough); inactive = the rest.
SMILES,FXIIa inh mix,AP complement,CatG inh,mHtt clearance,FXIa inh mix,C1s inh
CCOc1ccc(Br)cc1CC(=O)O,–,–,–,74.9,–,–
CC1Cc2cc(/C(O)=C3\C(=O)C(=O)N(CCN(C)C)C3c3ccccc3F)ccc2O1 (stereo not drawn),–,–,–,80.4,–,–
O=C1c2oc3ccc(F)cc3c(=O)c2C(c2cccc(O)c2)N1CCCN1CCOCC1 (stereo not drawn),–,–,–,·,–,–
Cc1ccc(NC(=O)Cn2nnc(C(=O)Nc3ccc(C)c(C)c3)c2N)cc1,–,–,–,83,–,–
Cc1c(C(=O)O)oc2ccc(S(=O)(=O)NCc3ccccc3)cc12,–,–,–,–,–,–
Cc1ccc(C)c(NC2=NS(=O)(=O)c3ccccc32)c1,–,–,–,·,–,–
Cc1cccc(-n2c(Cc3cc(=O)[nH]c(=O)[nH]3)nnc2SCC(=O)N2CCCCC2)c1,–,–,–,–,21,–
COc1ccc(S(=O)(=O)N2CCCC(C(=O)NCc3ccncc3)C2)cc1 (stereo not drawn),–,–,–,–,–,–
COc1cccc(NC(=O)CCP(C)(=O)O)c1,–,–,–,–,–,63
CCOCCCNC(=O)N[C@@H](C)C(=O)OC,–,–,–,–,–,–
O=C(COC(=O)Cc1ccsc1)NC1CCCCCC1,–,–,–,74,–,–
CCOC(=O)N1CCN(C(=O)C(=O)Nc2ccc3nc4n(c(=O)c3c2)CCCCC4)CC1,·,·,·,–,·,·
CCOC(=O)N1CCC(c2cc(=O)n3[nH]c(-c4ccccc4)cc3n2)CC1,–,–,–,·,–,–
CCn1c2ccccc2c2nnc(SCC(=O)Nc3ccc4c(c3)OCO4)nc21,–,–,–,–,–,–
Cc1cc(Oc2ccccc2)nc(OCC#N)n1,38,–,–,–,–,–
Cc1ccc(NC(=O)Cn2nnc(C(=O)NCc3ccco3)c2N)cc1,·,·,·,71,·,·
O=C(O)CSCc1ccc(Cl)cc1,65,–,–,–,–,–
CCN1C(=O)c2c(C)nc3ccccc3c2C1=O,–,–,–,–,–,–
CC(=O)c1cn(CC(=O)NCc2ccc3c(c2)OCO3)c2ccccc12,–,–,–,–,–,64
COc1ccc(OC)c(NC(=O)C2C3CC4OC(=O)C2C4C3)c1 (stereo not drawn),–,–,–,·,–,–
COCCNC(=O)c1ccc(C(=O)NCCOC)s1,–,–,–,·,–,–
Clc1cccc(Cl)c1COc1ccccn1,30.0,–,–,–,–,–
C=C(C)c1cccc(C(C)(C)NC(=O)N2CCCC2)c1,·,·,·,–,·,·
COc1ccc(S(=O)(=O)n2nc(-c3cc(OC)c(OC)c(OC)c3)cc2N)cc1OC,21,–,–,·,–,–
Cc1[nH]c(=O)[nH]c(=O)c1CSc1nnc([C@@H](NC(=O)OC(C)(C)C)C(C)C)o1,–,–,–,–,–,–
SMILES,FXIIa inh mix,AP complement,CatG inh,mHtt clearance,FXIa inh mix,C1s inh
O=C(CCSc1nccn1Cc1ccccc1)N1CCOCC1,–,–,21.8,–,–,–
O=C1CCC(=O)c2oc3ccccc3c2N1,21.0,–,–,–,–,–
CCn1c(SCC(=O)Nc2nnc(C)s2)nnc1-c1ccco1,–,–,–,·,–,–
OCc1nc2ccccc2n1CCCOc1ccc(Br)cc1,–,–,–,–,–,–
CCN1CCN(C(=O)Nc2cccc3ccccc23)CC1,–,–,–,·,–,–
CCOC(=O)/C(C#N)=C1/C=CN(C)C(C)=N1,–,33,–,·,–,–
CCCC1(C(=O)O)NC(c2ccc(OC)cc2O)C2C(=O)N(c3ccc(OC)cc3)C(=O)C21 (stereo not drawn),–,–,–,–,–,–
COc1cccc(-c2cc(C(=O)NCCc3ccccc3)no2)c1,–,–,22,·,–,–
O=C(Nc1ccccc1C(=O)NCc1ccco1)c1ccco1,–,–,–,–,–,–
c1ccc2oc(NC3=NCN(CC4CCCO4)CN3)nc2c1 (stereo not drawn),–,–,–,·,–,–
Cc1ccc2c(C(=O)CN3CCOCC3)c(C)[nH]c2c1,·,·,·,–,·,·
Cc1cc2ncn(S(=O)(=O)N3CCOCC3)c2cc1C,–,–,–,70.5,–,–
CCOc1ccc2[nH]c(=O)c(CN(Cc3cccs3)Cc3nnnn3C(C)(C)C)cc2c1,–,–,–,–,–,–
COC(=O)c1ccc(OC(=O)C2CC(=O)N(c3ccc(C)cc3C)C2)cc1 (stereo not drawn),–,–,–,–,31.2,–
Cc1cccc(OCc2nc(C#N)c(N3CC(C)CC(C)C3)o2)c1 (stereo not drawn),–,–,–,·,–,–
Cc1ccc(CNC(=O)C2C3C=CC4(CN(Cc5cccnc5)C(=O)C24)O3)cc1 (stereo not drawn),–,–,–,·,–,–
CC(C)C1Cc2c(sc3[nH]c(=S)n(Cc4ccccc4)c(=O)c23)CO1 (stereo not drawn),·,·,·,–,·,·
O=C(NCc1ccccn1)C1CCN(S(=O)(=O)N2CCCC2)CC1,–,–,–,·,27,–
CCOC(=O)c1c(NC(N)=O)sc(C)c1C,–,–,–,–,29,–
O=C(CSc1nc2ccsc2c(=O)n1Cc1ccccc1)NCc1ccco1,–,–,–,–,–,–
O=C(CCC1CCCC1)N1CCN(C(=O)c2ccco2)CC1,–,–,–,72,–,–
COC(=O)c1ccc(C(=O)OC)c(NC2=NS(=O)(=O)c3ccccc32)c1,–,–,–,75,–,–
C=CCn1c(SCC(=O)NCC(=O)OCC)nnc1-c1cccc(OC)c1,–,–,–,·,–,–
O=C(NCc1ccccn1)C1CCN(S(=O)(=O)c2ccccc2)CC1,–,–,–,–,–,–
COc1ccccc1-c1cc(C(F)(F)F)nc(N2CCOCC2)n1,–,–,–,–,22,–
SMILES,FXIIa inh mix,AP complement,CatG inh,mHtt clearance,FXIa inh mix,C1s inh
Cc1cc(-c2ccccc2N)n[nH]1,–,–,–,·,–,–
CCOc1ccccc1N(CC(=O)OC)S(=O)(=O)c1ccccc1,–,–,–,–,–,–
CCOC(=O)N1CCC(c2cc(=O)n3[nH]c(C)c(-c4ccc(F)cc4)c3n2)CC1,–,–,–,81.5,–,–
O=C(CC(NS(=O)(=O)c1ccc(Cl)cc1)c1ccco1)NCc1ccco1 (stereo not drawn),70,–,–,·,–,–
Cc1c(NC(=O)CSc2nc(-c3ccco3)cc(C(F)(F)F)n2)c(=O)n(-c2ccccc2)n1C,·,·,·,–,·,·
O=C(COC(=O)C12CC3CC(CC(C3)C1)C2)N1CCN(S(=O)(=O)c2ccccc2)CC1,–,–,–,–,37.1,–
Cc1ccccc1Cn1nc(C)c(NC(=O)c2noc3c2CC(C(C)(C)C)CC3)c1C (stereo not drawn),–,–,–,–,–,–

# Compound activity from PubChem BioAssay.
